From the RNAGym collection of RNA variant scans (doi:10.1126/science.aae0568)
Variants at the floor of the assay were thinned out.

B1: tRNA (parent)
chain: GUUCCGUUGGCGUAAUGGUAACGCGUCUCCCUCCUAAGGAGAAGACUGCGGGUUCGAGUCCCGUACGGAACG

Variants of: B1
Experiment: yeast fitness relative to wild type (ratio to wild type); higher = fitter; tRNA-Arg(CCU), competitive growth, 37 C, YPD
Method in brief: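 Start and end populations of a pooled competition were compared by 100-nucleotide paired-end sequencing of gene amplicons. The Saccharomyces cerevisiae strains carried tRNA-Arg(CCU) gene variants at the native genomic locus, synthesised with a 3% per-site mutation rate at 69 sites, and competed in YPD at 37°C for 24 hours in six parallel replicates. Darwinian fitness relative to wild type was based on the change in genotype frequencies. Genotypes required ≥ 100 starting reads, and estimates < 0.5 were set to 0.5.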
GGUCCGUUGGCGUAAUGGUAACGCGUCUCCCUCCUGAGGUGAUGACUGCGGGUUCGAGUCCCGUACGGAACG showed a yeast fitness of at most 0.5. GUUCCAUUGGCGUAAUGGUCACGCGUCUCCCUCCUAAGGAGAAGACUGCGGGUUCGAGUCCCGUACGGAGCG gave a yeast fitness of 0.718. Work on GGUCCGUUGGCGUAAUGGUAACGCGUCUCUCUCCUAAGGCGAAGACUGCGGGUUCGAGUCCCCCACGGAACG yielded a yeast fitness of at most 0.5. GUUCCGUUAGCGUAAUGGUAACGCGUGUCCCUCCUAAGGGGAAGACUGCGGGUUCGAGUCCCGUACGAAACG showed a yeast fitness of at most 0.5. For GUUCCGUUGGCGUAUUGGUAACGCGUCUCCCUCCUAAGGAGAUGACUGCGGGUUCGAGUCCCGUACGGAACG, the yeast fitness was 0.826. Work on GUUCCGUUGGCGUCAUGGUAACGCGUCUCCCUCCUAAGGAGAAGACUGCGGGUUCGAGUCCCGUAAGGAACG yielded a yeast fitness of 0.722. In the case of GUUCCAUUGGCGUAAUGGUAACACGUCUCCCUCCUAAGGAGAAGACUGCGGGUUCGAGUCCCGUACGGAACG, the yeast fitness is reported as 0.877. With GUUCCGUUGGCGUGAUGGUAACGCGUCUCCCUCCUAAGGAGAAGACUGCGGGUUUGAGUCCCGUACGGUACG the yeast fitness was at most 0.5. GUUCCGUUGGCGUAAUGGUGACGCGUCUCCCUCCUAAGGAGAAGUCUACGGGUUAGAGUCCCGUACGGAACG showed a yeast fitness of at most 0.5. Variant GUUCCGUUGGCGUAAUGGUAACGCGUCUCCCUCCUAUGGAGAAGACUGCGGGUUCGAGUCCCGUUCGGAACG has a yeast fitness of 0.665. Variant GUUCCGUUGGCGUAAUGGUAACGCGUCUCCCUCCUAAGGAGAAGACGGCGGGUUCGAGUCCCGUACGGACCG has a yeast fitness of 0.685. In the case of GUUCCGUUGGCGUAAUGGAAACGCAUCUCCCUCCUAAGGCGAAGAUUGCGGGUUCGAGUCCCGUACGGAACG, the yeast fitness is reported as 0.588. GUUCCGGUGGCGUAAUGGUAACGCGUCUCCCUCCUAAGGAGAAGUCUGCGGGUUCGAGUCCCGUACGGAACG showed a yeast fitness of 0.852. For GUUCCGUUGGCGUAAUGGUAACGCGUCUCCCUCCUAAGGAGAUGACUACGGGUUCGAGUACCGUACGGAACG, the yeast fitness was 0.586. GUCCCGUUGGCGUAAUGGUAACGCGUCUCCCUCAUACGAAGAAGGCUGCGGGUUCGAGUCCUGUACGGAACG showed a yeast fitness of 0.534. Work on GUUCCGUUGGUGUAAUGGUAACGUGUCUCCCUCGUAAGGAGAAGACUGCGGGUUCGAGUCCCGAACGGAACG yielded a yeast fitness of at most 0.5. Variant GUCCCGUUGGCGUAAUGGUAACGCGUCUCCUUCCUAAGGAGAAGACUGCGGGUUCGAGUCCCGUACGGAACG has a yeast fitness of 0.891. In the case of GUUACGUUGGCGAAAUGGUAACGCGUCUCACCCCUAAGGAGAAGACUGCGGGUUCGAGUCGCGUACGCAACG, the yeast fitness is reported as at most 0.5. GUUCCGUUGGCGAAAUGGUAACACGUCUCCCUCCUCAAGAGAAGACUGCGGGUUCGAGUCCCGUGCGGAACG gave a yeast fitness of at most 0.5. For GUUCCGUUGGCGUAAUGGCAACGCGUCUCCGUCCUAAGGAGAAGACUGCGGGUUCGAGUCCCGUAGGGAACG, the yeast fitness was at most 0.5. In the case of GUUCCGUUGGCGUAAUGGCAACGCGUCUCCCUCCUAAGGAGAAGACUGCGCGUUCGAGUCCCGUAUGGAACG, the yeast fitness is reported as at most 0.5. GUACCGUCGGCGUAAUGGUAACGCGUCUCGCUUCUAAGGAGAAGACUGCGGGUUCGAGUCCCGUACGGAACG showed a yeast fitness of at most 0.5. Variant GUUCCGUUGGCGUAAUGGUAACGCGUCUCCCUCCUAAGGAGAAGACUGCGGGUUCGCGUCCCGUACGGACCG has a yeast fitness of 0.676. GUUCCGUUGCCGUACUGGUAACGCGUCUCCCUCCUAAGGAGACGACUGCGGGUUCGAGUCCCGUACGGAACG showed a yeast fitness of at most 0.5. Variant GUUCCGUUGGCGUAAUGGUAACGCGUCCCCCUCCUAAGGAGAAGAUUGCGCGUUCGAGUCCCGUACGGACCG has a yeast fitness of at most 0.5. GUUCCGUUGGCGCAAUGGUAACGCGUCUCCCUCCUAAGGAGAAGACUGCGGAUUCGAGUCCCGUACGGAACG gave a yeast fitness of 0.735. With GUUCCGUUGGCGUAAUGGUAACGCGUCUCCCUCCUAAGGAGAAGACCGCGGGUUCGAGUACCGUACGGAACG the yeast fitness was 0.603. In the case of GUUCCGUUGGCGUAAUGGUAACGCGUCUCCCUCCUAAGGAGAAGGCUGCGGGUUCGAGUCCCGUCCGGAACG, the yeast fitness is reported as 0.868. Work on GUUCCGUUGGCGUAAAUCUAACGCGUCUCCCUCCUAAGGAGAAGACUCCGGGUUCGAGUCCCGUACGGAACG yielded a yeast fitness of 0.764. GUUCCGUUGGAGUAAUGGUAACGCGUCUCCCUCCUAAGGACAAGACUGCGGGUUCGAGUCCCGUACGGAACG gave a yeast fitness of 0.714. For GUUCCGAUGGCGUAAUGGUAACGCGUAUGGCUCCUAAGGAGAAGACAGCGGGUUCGAGUCCCGUACGGAGCG, the yeast fitness was at most 0.5. GUUCCGUUGGCGUAAUGGUAACGCGUCUCCCUCCUAAGGAGAAGACUGCGCGUUCGAGUCCCGUAUGGAACG gave a yeast fitness of 0.565. For GUUCCGUUGGCGUAAUGGUAACGCGUCUCCCUCCUAAGGAGCAGACUGCGGGUUCGAGUCCCGUGCGGAACG, the yeast fitness was 0.922. GUUCCGUAGGCGUAUUGGUAACGCGUCUCCCUCCUAAGGAGAAGACUGCGGGUUCGAGUCCCGUACGGAACG gave a yeast fitness of 0.587. GUUCCGUUGGCGUAAUGGUAACGCGUCUUCCUACUAAGGAGAAGACUGCGGGUUCGAGUCCCCUCAGGAACG gave a yeast fitness of at most 0.5. In the case of GUUCCGUUGGCGUAAUGGUAACGCGUCUCCCUCCUAAGGAGAAGACUGCGGGUCCGAGUCCCGUACGGAACG, the yeast fitness is reported as 0.806. Work on GUUCCGUUGGCGUAAUGGUAACGCGUCUCUCUCCUAAGGAGAAGACUGCGGGUACGAGUCCCGUAUGGACCG yielded a yeast fitness of at most 0.5. For GUUCGGUCGGCGUAAUGGUAACGCGUCUCCCUCCUCAGGAGAUGACUGCGGGUUCGAGUCCCGUACGGAACG, the yeast fitness was at most 0.5. In the case of GUGCCGUUGGCGUAAUGGUAACGCGUCUCCCUCCUAAGGAGAAGACUGCGGGUUCGAGUCCAGUACGGAACG, the yeast fitness is reported as 0.75. Work on GUUCCGUUAGCGUAAUGGUAACGCGUCUCCCUCCUUAGAAGAAGACUGCGGGUUCGGGUCCCGUACGGCACG yielded a yeast fitness of at most 0.5. GUUCCGUUGGCGUAAUGGUAACCCGUCUCCCUCCUAAGGAGAAGUCUGCGCGUUCGAGUCCCGUACGGAACG showed a yeast fitness of at most 0.5. For GUUCCGUUGGCGUAAUGGUAACGGGUUUCCCUUCUAAGGAGAAGACUACCGGUUCGAGUCCCGUACGAAACG, the yeast fitness was at most 0.5. Variant GUUCCGUUGGCGUAAUGGUAACGCGUAUCCCUCCUAACGAGAAGACUGCGGGUUCGAGUCCCGUACGUAACG has a yeast fitness of at most 0.5. With GUUCCGUUGGCGUAAUGGUAACACGUGUUCCUCCUAAGGAGAAGACUGCGGGUUCAAGUCCCGUACGGAACG the yeast fitness was at most 0.5. Variant GUUCCGUUAGCGUAAUGAUAACGUGUCUCCCUCCUAAGGAGAAGACUGCGGGUUCGCGUCCCGUACGGAACG has a yeast fitness of at most 0.5. GUUCCGUUGGCGUAACGGUAACGCGUCUCCCUCCUAAGGAGACGACUGCGGGUACGAGUUCCGUACGAAACG gave a yeast fitness of 0.55. GUUCCGUUGGCGUAAUGGUAACGCGUCUCCCUCCCACGGAGAAGACUGCGGGUUCGAGUCCCGUACGGAACG gave a yeast fitness of 0.817. Variant GUUCCGUUGGUGUAAUGGUAACGCGUCUCCCUCCUAAGGAGAAGACUGCGGGAUCGAGUCCCGUACGGAACG has a yeast fitness of 0.751. Work on GAUCCGUUGGAGUGAUGGUAACGCGUCUUCCUCCUAAGGAGAAGACUGCGGGUUCGAGUCCCGUCCGGAACG yielded a yeast fitness of 0.568. In the case of GUUCCGUUGGCGUAAUGGUAACGCGUCUCCCUCCUAAGGAGAAGAGUGUGGGUUCGAGUCCCGUACUGAACG, the yeast fitness is reported as 0.671. With GUUCCGUUGGCGUAAUGGUAACGCGUCUCCCUCCUAAGGAGAAGACUGCGGGUUCGAGUCACGUACGGAUCG the yeast fitness was 0.673. For GUUCCGCUGCCGUAAUGGUAACGCGUCUCCCUCCUAAGGAGAAGAUUGCGGGUUCGAGUCCCGUACGGAACG, the yeast fitness was 0.523. For GUUCCGUUGGCGUAAUGGUCACGCGUCUCCCUCCUAAGGAGAAGACUGCGGGUUCGAGUCCUGUACGGAACG, the yeast fitness was 0.923. GUUCGGUUGGCGCAAUGGUAACGCGUCUCCCUCCUAAGGAGAGGACUGCCGGUUCGAGUCCCGUACGGAACG showed a yeast fitness of 0.566. Work on GUUCCGUUGGCGUAAUGGUAACGCGUAUCCGUCCUAAGGAGAAGAUUGCGGGUUCGAGUCCCGUACGGAACG yielded a yeast fitness of 0.621. Variant GUUCCGUUGGCGUAAUGGUAACGCGUUUCCCUCCUAAGCAGAAGACUGUGGGUUCGAGUCCCCUACGGAACG has a yeast fitness of at most 0.5. Variant GUUCCGUUGGCGUAAUGGUAACGCGUCUCCCUACUAAGGAGAAGACUGCGGGUUCGAGUCCCGAACGGACCG has a yeast fitness of at most 0.5. With GUUCCGUUGGCGUACUGGUAACGCGUCUCCCUCCUAAGGAGCAGACUGCGGGUUCGAGUCCCGUACGGAACG the yeast fitness was 0.646. With GUUCCGUUGCCGUAAUGGUAACGCGACUCCCUCCUAAGGAGAAGACUGUGGGUUGGAGUGCCGUACGGAACG the yeast fitness was at most 0.5. For GUUCUGUUGGCGUAAUGGUAACGCGUCGCCCUCCUAAGGAGAAGCCUGCGGGUUCGAGUCCCGUACGGAACG, the yeast fitness was 0.592. GUUCCGUUGGCGUAAUGGUAACGCGUCUCUUUCCUAAGGAGAAGACUGCGGGUUCGAGUCCCGUACGGAACG showed a yeast fitness of 1.02. Work on GUUCCGUUGGCGUAAUGGUAAAGCGUCUCCCUCCUAAGGAGAUGACUGCGGGUUCGAGUACCGUACGGAACG yielded a yeast fitness of at most 0.5. With GUUCCGUUAGCGUAAAGGUAACCAGUCGCCCUCUUAUGGAGAAGACUGCGGGUUCGAGUCCCGUACGGAACG the yeast fitness was at most 0.5. For GUUCCGUUGGCCUAAUGGUAACGCGUCUCCCUCCUACGGAGAAGACUGCGGGUUCGAGUCCCGUACGGAACG, the yeast fitness was 0.648. GUUCCGUAGGCGUAAUGCUAACGCGUCUCCCUCCUAAGGAGAAGACUGCGGGUUCGAGUCCCGUACGGAACG showed a yeast fitness of at most 0.5. Work on GUUCCAUUGGCGUAAUGGUAACGCGUCUCGCUCCUAAGGAGAAGACUGCGGGUUCGCCUCCCGUACGGAACG yielded a yeast fitness of at most 0.5. In the case of GUUCCGUUGGCGUAAUGGUCACGCGUCGCCCUCCUAAGGAGAAGACCGCGGGUUCGAGUCCCGUAUGGAACG, the yeast fitness is reported as at most 0.5. For GUUCUGUUGCCGUAAUGGUAACGCGUGCCCCUCCUAAGCAGAAGAGUGCGGGUUCGAGUCCCGUACGGAACG, the yeast fitness was 0.606. With GUUCCGUCGGCGUAAUGGUAACGCGUCUCCCUCCUAAGGAGUGGACUGCGGGUUCGAGUCCCGUACGGAACG the yeast fitness was 0.507. For GUUCCGGUGGCGUAAUGGUAACGCGUCUCCCUCCUAAGGAGAAGACUGCGGGUUCGAGUCCCGUACGGUACG, the yeast fitness was 0.894. GUUCCGUUGGCGUAAUGGUAACGCGUCUCCCUCCUGAGGAGAAGACUGCGGGUUCAAGUCCCGUACGGAACG gave a yeast fitness of 1.01. GUUCCGUUGGCGUAAUGAUAACGCGUCUCUCUCCUAAGGAGAAGACUGCGGGUUCGCGUCCCGUACGGAACG showed a yeast fitness of at most 0.5. GUUCCGUUGGCGUAAUGGUAACGCGUCUCCCUCCUGAGGAGAAGACUGCGGGUUCGAGUAGCGUUCGGAACG showed a yeast fitness of at most 0.5. Variant GUUCCGUUGGCGUAAUGGUAACGCGUCUCCCUCCUAAGGAGAAGACUGCGGGUUGGGGUCCCGUACGGAACG has a yeast fitness of 0.638. For GUUACGUUGGCGUAAUCGUAUCGCGUCUCCCUGCUAAGGAGAAGACUGCGGGUUCGAGUCCCGUACGGAACG, the yeast fitness was 0.517.
